ChEMBL document CHEMBL1124174, “Substituted benzamides. 1. Potential nondopaminergic antagonists of chemotherapy-induced nausea and emesis” (J Med Chem, 1988)
Values joined by “and” are separate entries in the source; they are usually repeats but may differ in a detail not shown here. Equal values may be shown once.

What was measured:
[1] = test system: Mustela putorius furo; assay: In vivo antagonism of cisplatin-induced emesis in ferret measured as emetic episodes, twice the dose of 0. 3 mg/kg and in 3 ferrets; assay type: functional
Summary of the method: (§1)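 Nonfasted castrated male Fitch ferrets (1–1.5 kg) had jugular catheters implanted ≥48 h earlier under anesthesia. Compounds or saline were given iv twice, 5 min before and 90 min after cisplatin (12 mg/kg iv; 12 mg/mL in warm 0.9% saline). Emesis was observed up to 4 h; events within 1 min counted as one episode. Results were given as mean emetic episodes and % protection versus a pooled historical/concurrent control. t test versus saline.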

[2] = molecular target: D(2) dopamine receptor (Canis lupus familiaris) (UniProt Q9GJU1); assay: In vivo antagonism activity against dopamine D2 receptor was measured as emesis in dog when administered subcutaneously; assay type: functional, organism-based
[3] = test system: Canis familiaris; assay: In vivo antagonism of cisplatin-induced emesis in dog measured as percentage protection for twice the dose of 0.3 mg/kg in 2 dogs; assay type: functional, Canis lupus familiaris
Summary of the method: (§2)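 Nonfasted mature male or female beagles were dosed sc twice, 30 min before and 120 min after cisplatin (3 mg/kg iv; 3 mg/mL in warm 0.9% saline, used immediately). Emesis was observed up to 5 h; events within 2 min counted as one episode. Results were given as mean emetic episodes and % protection versus a dynamic control (historical and concurrent saline means pooled). t test versus saline.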

[4] = molecular target: D(2) dopamine receptor (Rattus norvegicus) (UniProt P61169); assay: In vivo antagonism activity against D2 receptor was measured as stereotypy in rat when administered subcutaneously; assay type: functional, organism-based
Summary of the method: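 Male Long Evans rats (275 g) were dosed sc in dilute aqueous HCl (pH 4.5-5.5) 30 min before apomorphine (1 mg/kg sc).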

[5] = molecular target: D(2) dopamine receptor (Rattus norvegicus) (UniProt P61169); assay: In vivo antagonistic activity against dopamine D2 receptor was measured as catalepsy in rat when administered subcutaneously; assay type: functional, organism-based
Summary of the method: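 Male Long Evans rats (275 g) received graded sc doses in dilute aqueous HCl (pH 4.5-5.5). They were observed 180 min for catalepsy, scored when the animal stayed stationary ≥15 s on a four-cork template.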

[6] = test system: Mustela putorius furo; assay: In vivo antagonism of cisplatin-induced emesis in ferret measured as percentage protection for twice the dose of 3 mg/kg and in 3 ferrets; assay type: functional; summary of the method: as §1
[7] = test system: Mustela putorius furo; assay: In vivo antagonism of cisplatin-induced emesis in ferret measured as percentage protection for twice the dose of 3 mg/kg
[8] = test system: Canis familiaris; assay: In vivo antagonism of cisplatin-induced emesis in dog measured as emetic episodes, twice the dose of 0.3 mg/kg in 2 dogs; assay type: functional, Canis lupus familiaris; summary of the method: as §2
[9] = molecular target: D(2) dopamine receptor (Rattus norvegicus, UniProt P61169); assay: In vitro antagonistic activity against Dopamine receptor D2 was evaluated for the inhibition of [3H]spiperone binding
Summary of the method: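 Rat striatal membranes were prepared by differential centrifugation in 50 mM Tris pH 7.4 at 4 °C. Membrane protein (10 mg) was incubated 15 min at 37 °C with 0.1 nM [3H]spiperone and varying competitor concentrations. Buffer: 50 mM Tris HCl pH 7.5, 0.1% ascorbic acid, pargyline, 120 mM NaCl, 5 mM KCl, 2 mM CaCl2, 1 mM MgCl2. (+)-Butaclamol defined nonspecific binding. Bound ligand was collected by filtration and scintillation counted. IC50 by log-logit regression.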

[10] = test system: Mustela putorius furo; assay: In vivo antagonism of cisplatin-induced emesis in ferret measured as emetic episodes, twice the dose of 3 mg/kg and in 3 ferrets; assay type: functional; summary of the method: as §1
[11] = test system: Canis familiaris; assay: (§3) In vivo antagonism of cisplatin-induced emesis in dog measured as emetic episodes, twice the dose of 0.2 mg/kg in 4 dogs; assay type: functional, Canis lupus familiaris; summary of the method: as §2
[12] = test system: Canis familiaris; assay: In vivo antagonism of cisplatin-induced emesis in dog measured as percentage protection for twice the dose of 0.2 mg/kg in 4 dogs; assay type: functional, Canis lupus familiaris; summary of the method: as §2
[13] = test system: Canis familiaris; assay: as §3; assay type: functional, Canis lupus familiaris; summary of the method: as §2; remark: listed apart in the source
[14] = test system: Canis familiaris; assay: Protection against cisplatin-induced emesis in dog measured as percentage protection for twice the dose of 0.2 mg/kg; assay type: functional, Canis lupus familiaris
[15] = test system: Mustela putorius furo; assay: In vivo antagonism of cisplatin-induced emesis in ferret measured as emetic episodes, twice the dose of 2.5 mg/kg in 5 ferrets; assay type: functional; summary of the method: as §1
[16] = test system: Canis familiaris; assay: Protection against cisplatin-induced emesis in dog measured as percentage protection for twice the dose of 2.5 mg/kg and in 4 dogs(2 protected); assay type: functional, Canis lupus familiaris
[17] = test system: Canis familiaris; assay: […] cisplatin-induced emesis in dog was measured for as stereotypy when administered iv twice daily; assay type: functional; details: Canis lupus familiaris
[18] = test system: Canis familiaris; assay: (§4) In vivo antagonism of cisplatin-induced emesis in dog measured as emetic episodes, twice the dose of 0.8 mg/kg in 3 dogs; assay type: functional, Canis lupus familiaris; summary of the method: as §2
[19] = test system: Canis familiaris; assay: In vivo antagonism of cisplatin-induced emesis in dog measured as percentage protection for twice the dose of 0.8 mg/kg in 3 dogs; assay type: functional, Canis lupus familiaris; summary of the method: as §2
[20] = test system: Mustela putorius furo; assay: antagonism of cisplatin-induced emesis in ferret measured when administered intravenously twice daily; details: iv
[21] = test system: Mustela putorius furo; assay: In vivo antagonism of cisplatin-induced emesis in ferret measured as percentage protection for twice the dose of 0.2 mg/kg in 4 ferrets; assay type: functional; summary of the method: as §1
[22] = test system: Canis familiaris; assay: In vivo antagonism of cisplatin-induced emesis in dog measured as percentage protection for twice the dose of 2.5 mg/kg in 4 dogs; assay type: functional, Canis lupus familiaris; summary of the method: as §2
[23] = test system: Mustela putorius furo; assay: In vivo antagonism of cisplatin-induced emesis in ferret measured as emetic episodes, twice the dose of 0.8 mg/kg in 5 ferrets; assay type: functional; summary of the method: as §1
[24] = test system: Canis familiaris; assay: (§5) In vivo antagonism of cisplatin-induced emesis in dog measured as emetic episodes, twice the dose of 2.5 mg/kg in 4 dogs; assay type: functional, Canis lupus familiaris; summary of the method: as §2
[25] = test system: Canis familiaris; assay: as §5; assay type: functional, Canis lupus familiaris; summary of the method: as §2; remark: listed apart in the source
[26] = test system: Canis familiaris; assay: Protection against cisplatin-induced emesis in dog measured as percentage protection for twice the dose of 0.8 mg/kg and in 3 dogs(1 protected); assay type: functional, Canis lupus familiaris
[27] = test system: Mustela putorius furo; assay: In vivo antagonism of cisplatin-induced emesis in ferret measured as emetic episodes, twice the dose of 0.2 mg/kg in 4 ferrets; assay type: functional; summary of the method: as §1
[28] = test system: Mustela putorius furo; assay: (§6) In vivo antagonism of cisplatin-induced emesis in ferret measured as percentage protection for twice the dose of 2.5 mg/kg in 5 ferrets; assay type: functional; summary of the method: as §1
[29] = test system: Mustela putorius furo; assay: as §6; assay type: functional; summary of the method: as §1; remark: listed apart in the source
[30] = test system: Mustela putorius furo; assay: In vivo antagonism of cisplatin-induced emesis in ferret measured as percentage protection for twice the dose of 0.8 mg/kg in 5 ferrets; assay type: functional; summary of the method: as §1
[31] = test system: Canis familiaris; assay: as §4; assay type: functional, Canis lupus familiaris; summary of the method: as §2; remark: listed apart in the source
[32] = test system: Mustela putorius furo; assay: In vivo antagonism of cisplatin-induced emesis in ferret measured as emetic episodes, twice the dose of 1 mg/kg and in 3 ferrets; assay type: functional; summary of the method: as §1
[33] = test system: Mustela putorius furo; assay: In vivo antagonism of cisplatin-induced emesis in ferret measured as percentage protection for twice the dose of 1 mg/kg and in 3 ferrets; assay type: functional; details: 1 mg/kg; summary of the method: as §1
[34] = test system: Mustela putorius furo; assay: In vivo antagonism of cisplatin-induced emesis in ferret measured as emetic episodes, twice the dose of 0.3 mg/kg and in 3 ferrets; assay type: functional; details: in the assay text read “in 2 ferrets” for “in 3 ferrets”; summary of the method: as §1
[35] = test system: Canis familiaris; assay: In vivo antagonism of cisplatin-induced emesis in dog measured as emetic episodes, twice the dose of 1 mg/kg in 2 dogs; assay type: functional, Canis lupus familiaris; details: 1 mg/kg; summary of the method: as §2
[36] = test system: Canis familiaris; assay: In vivo antagonism of cisplatin-induced emesis in dog measured as percentage protection for twice the dose of 1 mg/kg in 2 dogs; assay type: functional, Canis lupus familiaris; summary of the method: as §2
[37] = test system: Mustela putorius furo; assay: in vivo antagonism of cisplatin-induced emesis in ferret measured as emetic episodes, twice the dose of 0.3 mg/kg and in 3 ferrets; assay type: functional
Summary of the method: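 Nonfasted castrated male Fitch ferrets (1–1.5 kg) carried jugular vein catheters implanted at least 48 h earlier under general anesthesia. Test compound or saline was given iv twice, 5 min before and 90 min after cisplatin (12 mg/kg iv; 12 mg/mL in warm saline). Emesis was watched for 4 h, with events within 1 min counted as one episode. % protection is relative to a pooled historical-plus-concurrent control, with t test versus saline.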

[38] = test system: Canis familiaris; assay: Antagonism of cisplatin-induced emesis in dog measured as emetic episodes, twice the dose of 1 mg/kg in 2 dogs.(in vivo); assay type: functional, Canis lupus familiaris; summary of the method: as §2
[39] = test system: Canis familiaris; assay: Antagonism of cisplatin-induced emesis in dog measured as emetic episodes, twice the dose of 0.3 mg/kg in 2 dogs.(in vivo); assay type: functional, Canis lupus familiaris; summary of the method: as §2
[40] = test system: Canis familiaris; assay: in vivo antagonism of cisplatin-induced emesis in dog measured as emetic episodes, twice the dose of 0.3 mg/kg in 2 dogs; assay type: functional, Canis lupus familiaris

Chain of D(2) dopamine receptor (Canis lupus familiaris) (Q9GJU1 whole entry): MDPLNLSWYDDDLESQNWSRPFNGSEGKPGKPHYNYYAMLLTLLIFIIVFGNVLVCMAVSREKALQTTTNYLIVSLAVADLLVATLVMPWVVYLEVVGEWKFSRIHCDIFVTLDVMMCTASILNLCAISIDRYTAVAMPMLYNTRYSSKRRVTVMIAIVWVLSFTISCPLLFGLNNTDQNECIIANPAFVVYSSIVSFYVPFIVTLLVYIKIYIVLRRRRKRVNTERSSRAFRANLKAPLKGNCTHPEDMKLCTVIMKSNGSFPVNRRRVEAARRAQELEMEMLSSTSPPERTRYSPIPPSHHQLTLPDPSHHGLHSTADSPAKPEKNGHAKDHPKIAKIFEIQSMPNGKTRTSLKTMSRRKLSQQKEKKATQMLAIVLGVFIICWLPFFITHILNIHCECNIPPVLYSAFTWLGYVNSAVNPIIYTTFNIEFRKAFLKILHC
Chain of D(2) dopamine receptor (P61169 whole entry): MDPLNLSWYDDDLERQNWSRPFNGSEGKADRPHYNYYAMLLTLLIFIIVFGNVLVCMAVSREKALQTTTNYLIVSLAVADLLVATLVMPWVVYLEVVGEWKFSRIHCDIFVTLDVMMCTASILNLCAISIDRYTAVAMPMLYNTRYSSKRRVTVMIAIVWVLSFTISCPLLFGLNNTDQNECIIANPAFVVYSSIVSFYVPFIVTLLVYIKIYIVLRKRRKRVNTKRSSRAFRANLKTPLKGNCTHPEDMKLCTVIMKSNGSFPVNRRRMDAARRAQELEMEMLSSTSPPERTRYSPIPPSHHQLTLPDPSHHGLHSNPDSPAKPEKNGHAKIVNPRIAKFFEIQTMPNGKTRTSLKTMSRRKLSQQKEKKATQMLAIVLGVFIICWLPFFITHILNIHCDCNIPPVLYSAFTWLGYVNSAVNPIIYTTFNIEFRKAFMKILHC
Chain of D(2) dopamine receptor (Rattus norvegicus) (P61169 whole entry): as above

CCN(CC)CCN1C(=O)c2cc(Cl)c(NC=O)cc2OC(C)=C1C
Emetic episodes [1]: 4.7
ED50 [2]: > 3 mg/kg
Protection [3]: 25%
ED50 [4]: > 40 mg/kg
ED50 [5]: > 40 mg/kg
Protection [6]: 100%
Protection [7]: 32%
Emetic episodes [8]: 9.5
IC50 [9]: > 1 µM
Emetic episodes [10]: 0

CCN(CC)CCNC(=O)c1cc(Cl)c(N)cc1OC [METOCLOPRAMIDE]
Emetic episodes [11]: 5
Protection [12]: 58%
Emetic episodes [13]: 5
ED50 [2]: 0.36 mg/kg
Protection [14]: 58%
Emetic episodes [15]: 0.6
Protection [16]: 92%
ED50 [17]: 0.18 mg/kg
Emetic episodes [18]: 1
Protection [19]: 92%
ED50 [20]: 0.53 mg/kg
Protection [21]: 22% and 21%
Protection [22]: 92%
Emetic episodes [23]: 2.4
Emetic episodes [24]: 1
Emetic episodes [25]: 1
Protection [26]: 92%
Emetic episodes [27]: 5.5
ED50 [4]: 4 mg/kg
ED50 [5]: 26 mg/kg
Protection [28]: 90%
Protection [29]: 91%
Protection [30]: 73% and 66%
Emetic episodes [31]: 1

CCN(CC)CCNC(=O)c1cc(Cl)c(N)cc1OC[C@@H](C)O (stereo in doubt; 8e)
Emetic episodes ([32]; 1 mg/kg): 2
Protection [33]: 73%
Protection ([3]; 0.3 mg/kg): 45%
Protection [34]: 18%
Emetic episodes [35]: 1
Protection ([36]; 1 mg/kg): 92%
Emetic episodes [37]: 6
Emetic episodes ([8]; 0.3 mg/kg): 6.5
IC50 [9]: > 1 µM

CCN(CC)CCNC(=O)c1cc(Cl)c(N)cc1OCCC(C)OC (stereo not drawn)
Emetic episodes [38]: 1.5
ED50 [2]: > 3 mg/kg
Emetic episodes [32]: 4.3
Protection [32]: 42%
Protection [3]: 28%
Protection [36]: 88%
ED50 [4]: > 40 mg/kg
ED50 [5]: > 40 mg/kg
Protection [6]: 82%
Emetic episodes [39]: 8.5
IC50 [9]: > 1 µM
Emetic episodes [10]: 1.3

CCN(CC)CCNC(=O)c1cc(Cl)c(N)cc1OCC(=O)Cc1ccccc1
ED50 [2]: > 3 mg/kg
Protection [3]: 0%
Emetic episodes [40]: 13
ED50 [4]: > 40 mg/kg
ED50 [5]: > 40 mg/kg
Protection [6]: 100%
IC50 [9]: > 1 µM
Emetic episodes [10]: 0
